CAL PDZ FP-1: human CAL PDZ-peptide interaction inhibition; inhibition, % at 20 µM; Q9HD26; AID 504414; purified CAL PDZ, TMR-peptide fluorescence polarization, 1 h; 0.02% of 330,000 active;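 active = highest replicate inhibition of at least 40%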;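 also: plate controls were DMSO neutral control wells for no effect and unlabeled competitor peptide control wells for full effect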
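Assay system – tagged CAL PDZ protein CerCALP, purified · Timing – 1 h at RT · Compound – single point, 20 µM · Measured by – fluorescence polarization from S- and P-plane intensities, G-factor corrected · Evaluation – inhibition from polarization loss · Probe or stimulus – TMR reporter peptide T*-PRC34 · Buffer or medium – pH 7.4 phosphate-saline buffer, reducing agent, detergent, IgG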
S100A4 MyoIIA: inhibitors of human S100A4 binding to myosin IIA peptide; 0.14% of 360,000 active; inhibition, % at 10.7 µM; P26447; S100A4/TAMRA-MyoIIA peptide fluorescence polarization; AID 652163;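 active = mean inhibition of at least 70% across replicates, with every replicate also reaching that level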
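Assay system: human S100A4 monomer with TAMRA-labelled myosin IIA peptide / Buffer or medium: Calcium-containing HEPES buffer, pH 7.2 / Reagent: TAMRA-labelled myosin IIA heavy-chain peptide probe, 5 nM / Compound: one dose per compound / Timing: polarization read 5 min after assay mix addition, stable 5–60 min / Benchmarks: neutral control DMSO, positive control TFP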
CAL PDZ FP-2: inhibitors of human CAL PDZ peptide binding; Q9HD26; purified CAL PDZ, TMR-peptide fluorescence polarization, 1 h; inhibition, % at 24.9 µM; 0.92% of 300,000 active; AID 602252;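 active = mean inhibition of at least 30% with at least half of replicates also reaching 30%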;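 also: 0% = DMSO neutral control and 100% = excess unlabeled competitor peptide PRC23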
DENV2 CPE rescue: inhibitors of DENV2 cytopathic effect | DENV2-infected cells, cytopathic effect rescue, plate reader | CPE inhibition, % at 9.99 µM | 1.7% of 350,000 active; in the data active = CPE inhibition above about 20%, passing the limit was not always enough; tested in BHK-21 cells;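 also: 0% = median of neutral control wells and 100% = median of positive control wells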
SIRT5 inh: sirtuin-5 (human) deacylase inhibition; Q9NXA8; Purified SirT5, succinyl-peptide AMC, trypsin-coupled fluorescence; inhibition, % at 15 µM; 1.1% of 330,000 active; AID 652115; in the data active = inhibition above about 15%
ERAP1 HTS inh: ERAP1 (human) enzyme inhibition | recombinant ERAP1, Leu-AMC fluorescence, 60 min | inhibition, % at 10.7 µM | 0.15% of 340,000 active | AID 652197;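 active = mean replicate inhibition of at least 30%, or all replicates individually reaching that 30% level; inactive = mean below 30% and not every replicate reaching it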;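 also: 0% = neutral control wells and 100% = L-leucinethiol positive control wells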
Target sequence (Q9NZ08 whole entry, looked up): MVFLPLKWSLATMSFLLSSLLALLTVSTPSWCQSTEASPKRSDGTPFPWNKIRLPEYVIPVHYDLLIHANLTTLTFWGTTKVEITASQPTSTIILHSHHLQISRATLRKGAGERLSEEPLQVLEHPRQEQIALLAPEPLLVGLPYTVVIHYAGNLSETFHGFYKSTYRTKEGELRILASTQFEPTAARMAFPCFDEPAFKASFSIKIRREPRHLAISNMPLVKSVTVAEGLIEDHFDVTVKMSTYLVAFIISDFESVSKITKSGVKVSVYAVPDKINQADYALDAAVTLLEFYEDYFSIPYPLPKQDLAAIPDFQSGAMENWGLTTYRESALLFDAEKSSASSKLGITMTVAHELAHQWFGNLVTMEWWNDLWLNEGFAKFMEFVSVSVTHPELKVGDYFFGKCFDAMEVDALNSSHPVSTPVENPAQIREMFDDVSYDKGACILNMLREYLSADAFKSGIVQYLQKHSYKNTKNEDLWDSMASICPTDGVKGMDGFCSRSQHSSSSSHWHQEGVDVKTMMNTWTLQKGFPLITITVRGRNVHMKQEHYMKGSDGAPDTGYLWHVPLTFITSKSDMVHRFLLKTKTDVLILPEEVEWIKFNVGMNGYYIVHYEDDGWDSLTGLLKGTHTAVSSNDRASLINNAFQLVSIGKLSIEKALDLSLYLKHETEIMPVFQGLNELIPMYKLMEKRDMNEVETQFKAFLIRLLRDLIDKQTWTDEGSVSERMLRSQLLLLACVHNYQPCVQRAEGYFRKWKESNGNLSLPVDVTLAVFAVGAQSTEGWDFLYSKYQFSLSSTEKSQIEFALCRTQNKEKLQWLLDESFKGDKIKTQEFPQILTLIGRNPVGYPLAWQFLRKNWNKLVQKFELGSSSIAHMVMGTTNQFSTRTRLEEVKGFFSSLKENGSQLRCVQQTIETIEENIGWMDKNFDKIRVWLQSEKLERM
* hit, by the source's call; ? = inconclusive; / = not tested or not shown. In the library only some 2.9% were active in any assay of this set; here they are far more common.

SMILES	CAL PDZ FP-1	S100A4 MyoIIA	CAL PDZ FP-2	DENV2 CPE rescue	SIRT5 inh	ERAP1 HTS inh
COc1cc(F)cc(-c2ccc3c(c2)c(-c2cccs2)c(-c2cc(OC)cc(OC)c2)n3C)c1	1	-7	-1	78*	/	-4
COc1cccc(OC)c1C(=O)N1CCN(Cc2c[nH]c3ccccc23)CC1	/	-10	/	55*	1	1
C[C@@H]1CN([C@H](C)CO)C(=O)c2cc(NS(=O)(=O)c3cn(C)cn3)ccc2O[C@@H]1CN(C)C(=O)Nc1cccc2ccccc12	/	13	/	-4	-2	1
COC(=O)C[C@H]1CC[C@@H]2[C@@H](COc3ccc(NC(=O)Nc4ccccc4C)cc3C(=O)N2C)O1	/	-7	/	-2	3	-4
c1ccc(-c2noc(CC3CCCCC3)n2)cc1	-1	14	40*	-2	1	-7
O=C(NCC1CCCCC1)[C@H]1[C@H](CO)[C@H]2Cn3c(cccc3=O)[C@@H]1N2CCc1ccccc1	/	21	/	109*	18*	0
COc1ccc(S(=O)(=O)Nc2ccc3c(c2)CC(=O)N([C@@H](C)CO)C[C@@H](C)[C@@H](CN(C)Cc2ccc(C(F)(F)F)cc2)O3)cc1	/	4	/	-3	5	1
COc1cc2sc3ccc(C#Cc4ccccn4)cc3c(=O)c2cc1OC	-1	-27	-3	23*	/	2
CN1C(=O)c2cc(NS(C)(=O)=O)ccc2OC[C@@H]2O[C@@H](CC(=O)NCc3ccc(-c4ccccc4)cc3)CC[C@@H]21	/	2	/	-1	15*	1
O=C(c1ccc(NC2=NC3CS(=O)(=O)CC3S2)cc1)N1CCN(c2ccc([N+](=O)[O-])cc2)CC1 (centres undefined)	-2	3	-1	39*	-7	5
Cc1ccc(S(=O)(=O)Nc2ccc3c(c2)C(=O)N([C@H](C)CO)C[C@@H](C)[C@@H](CN(C)S(=O)(=O)c2ccc(C)cc2)OCCCC[C@@H](C)O3)cc1	/	103*	/	?	4	-8
C[C@@H]1CCCCO[C@@H](CN(C)Cc2ccc3c(c2)OCO3)[C@H](C)CN([C@H](C)CO)C(=O)c2cc(NC(=O)Nc3ccc(C(F)(F)F)cc3)ccc2O1	/	18	/	-35	8	-3
CCC(=O)N(C)C[C@H]1Oc2cc(-c3ccccc3F)ccc2S(=O)(=O)N([C@@H](C)CO)C[C@H]1C	/	-17	/	-7	-1	2
COc1cccc(C(=O)Nc2ccc3c(c2)C(=O)N(C)C[C@H](OC)[C@@H](C)CN(CCc2ccccc2)[C@H](C)CO3)c1	/	-6	/	-1	20*	/
C/C=C/c1cccc(-c2nc(C(=O)NCc3ccc(OC)cc3)cc3c2[C@H](CCO)N([S@@](=O)C(C)(C)C)C3)c1	/	12	/	8	2	-5
OC[C@H]1O[C@@H]2O[C@H]3[C@H](O)[C@@H](O)[C@@H](O[C@H]4[C@H](O)[C@@H](O)[C@@H](O[C@H]5[C@H](O)[C@@H](O)[C@@H](O[C@H]6[C@H](O)[C@@H](O)[C@@H](O[C@H]7[C@H](O)[C@@H](O)[C@@H](O[C@H]1[C@H](O)[C@H]2O)O[C@@H]7CO)O[C@@H]6CO)O[C@@H]5CO)O[C@@H]4CO)O[C@@H]3CO	/	-21	/	6	0	1
COc1ccc(S(=O)(=O)N(C)C[C@H]2OCCCC[C@H](C)Oc3ccc(NS(=O)(=O)c4ccc(F)cc4)cc3C(=O)N([C@H](C)CO)C[C@@H]2C)cc1	/	-76	/	-1	18*	1
CNC[C@@H]1Oc2ccc(NC(=O)Nc3ccc(F)cc3)cc2CC(=O)N([C@@H](C)CO)C[C@H]1C	/	-36	/	2	-6	1
Cc1ccc(S(=O)(=O)N(C)C[C@H]2Oc3c(NC(=O)NC4CCCCC4)cccc3C(=O)N([C@@H](C)CO)C[C@@H]2C)cc1	/	-4	/	-6	5	-2
C[C@H](CO)N1C[C@H](C)[C@@H](CN(C)C(=O)C2CCCCC2)Oc2ncc(-c3ccncc3)cc2C1=O	/	13	/	-17	8	1
N#Cc1c(N)c(C#N)c(-c2ccc3c(c2)OCO3)c2c1CCCC2	/	/	-1	/	/	/
CC(C)N(C(=O)[C@H]1C[C@H](CC(=O)NCc2ccco2)C(=O)N2CCc3c([nH]c4cc(CCC(=O)N(C)C)ccc34)[C@]12C)C(C)C	1	1	-7	3	30*	-1
CCC(C(=O)NCCCN1CC(C)CC(C)C1)n1nc(C)c2sc3ccccc3c2c1=O (centres undefined)	-2	-3	0	11	31*	3
CCC(=O)Nc1ccc2c(c1)OC[C@@H](C)N(C(=O)CN(C)C)C[C@@H](C)[C@H](OC)CN(C)C2=O	/	1	/	-12	5	0
COc1ccccc1NC(=O)N1CCCCN2[C@H](C1)[C@@H](c1ccc(C#CC3CC3)cc1)[C@@H]2CO	/	81*	/	7	6	-1
SMILES	CAL PDZ FP-1	S100A4 MyoIIA	CAL PDZ FP-2	DENV2 CPE rescue	SIRT5 inh	ERAP1 HTS inh
Cc1ccc(S(=O)(=O)N[C@H]2CC[C@@H](CC(=O)NCc3ccc(Cl)c(Cl)c3)O[C@@H]2CO)cc1	/	3	/	6	3	-1
Cc1ccnn1CC(=O)N/N=C/c1ccc([N+](=O)[O-])s1	-1	0	87*	11	3	5
COc1ccccc1C#Cc1ccc([C@H]2[C@@H](C#N)N(C(=O)C3CCC3)[C@H]2CO)cc1	/	2	/	13	2	2
NC(=O)NC(CC(=O)NNC(=O)c1cccs1)c1ccc(Cl)cc1 (centres undefined)	1	0	31*	1	1	3
CCCNC(=O)N1CC2(CCN(C(C)=O)CC2)c2c(n(C)c3cc(OC)ccc23)[C@@H]1CO	/	-7	/	-2	-7	2
COc1cc(C2C=C(c3cccs3)Nc3ncnn32)cc(OC)c1OC (centres undefined)	1	/	33*	/	/	/
COc1ccc2c3c(n(C)c2c1)[C@@H](CO)NCC31CCN(S(=O)(=O)c2cccc(C)c2)CC1	/	-3	/	39*	-1	0
O=S(=O)(c1cccc(F)c1)N1CC[C@@H]2[C@@H](CO)Nc3ccc(C#Cc4cccc(F)c4)cc3[C@@H]21	/	/	/	23*	/	/
O=C(N[C@H]1CC[C@H](CCNS(=O)(=O)c2ccc(Cl)cc2)O[C@H]1CO)c1ccccn1	/	18	/	60*	/	-1
O=C(O)CCN1CCc2ccccc21	/	/	-3	/	/	/
C[C@@H]1CN([C@@H](C)CO)C(=O)c2cc(C#CC3(O)CCCC3)cnc2O[C@H]1CN(C)C(=O)CC1CC1	/	4	/	-6	-1	-3
Cc1noc(C)c1NC(=O)Nc1ccc2c(c1)CC(=O)N([C@@H](C)CO)C[C@@H](C)[C@H](CN(C)S(=O)(=O)c1c(C)noc1C)O2	/	9	/	18	0	-2
CCN1[C@@H]2c3ccc(/C=C/c4ccccc4)c(=O)n3C[C@H]1[C@H](CO)[C@H]2C(=O)N1CCOCC1	/	2	/	-4	-104	40*
Cc1nc(S(=O)(=O)NC2CCCCC2)c(C#N)c(C)c1Cl	-2	/	-1	/	/	/
COC(=O)C(CC(=O)c1ccc(Br)cc1)n1nc(C)cc1C (centres undefined)	0	-2	0	1	0	4
